Laboratory results taken from ChEMBL document CHEMBL4118033, “Total Synthesis, Configuration Assignment, and Cytotoxic Activity Evaluation of Protulactone A” (J Nat Prod, 2017).
The source made the active and inactive calls. No cut-off for these calls is given here.

Columns and labels:
Format in all cases: functional, cell-based
[1] = tested on: SR; test: Antiproliferative activity against human SR cells at 10 uM incubated for 48 hrs by sulforhodamine B assay
In short: (§1)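 Run by the NCI Developmental Therapeutics Program (Division of Cancer Treatment and Diagnosis) as part of the NCI60 human tumour cell line panel. Each compound was tested in vitro at a single dose of 10 μM, and the data are reported as one-dose mean graphs across the panel.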

[2] = tested on: SK-MEL-2; test: Antiproliferative activity against human SK-MEL-2 cells at 10 uM incubated for 48 hrs by sulforhodamine B assay
In short: (§2)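 Run by the NCI Developmental Therapeutics Program (Division of Cancer Treatment and Diagnosis) as part of the NCI60 human tumour cell line panel screen. Each compound was tested at a single dose of 10 μM. Results are reported as one-dose mean graphs.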

[3] = tested on: UACC-257; test: Antiproliferative activity against human UACC257 cells at 10 uM incubated for 48 hrs by sulforhodamine B assay; in short: as §1
[4] = tested on: K562; test: Antiproliferative activity against human K562 cells at 10 uM incubated for 48 hrs by sulforhodamine B assay; in short: as §2
[5] = tested on: NCI-H522; test: Antiproliferative activity against human NCI-H522 cells at 10 uM incubated for 48 hrs by sulforhodamine B assay; in short: as §2
[6] = tested on: TK-10; test: Antiproliferative activity against human TK10 cells at 10 uM incubated for 48 hrs by sulforhodamine B assay; in short: as §1
[7] = tested on: SF-539; test: Antiproliferative activity against human SF539 cells at 10 uM incubated for 48 hrs by sulforhodamine B assay; in short: as §2
[8] = tested on: SF-268; test: Antiproliferative activity against human SF268 cells at 10 uM incubated for 48 hrs by sulforhodamine B assay; in short: as §2
[9] = tested on: SK-MEL-28; test: Antiproliferative activity against human SK-MEL-28 cells at 10 uM incubated for 48 hrs by sulforhodamine B assay; in short: as §2
[10] = tested on: CCRF-CEM; test: Antiproliferative activity against human CCRF-CEM cells at 10 uM incubated for 48 hrs by sulforhodamine B assay; in short: as §2
[11] = tested on: NCI/ADR-RES; test: Antiproliferative activity against human NCI/ADR-RES cells at 10 uM incubated for 48 hrs by sulforhodamine B assay; in short: as §2
[12] = tested on: MDA-MB-231; test: Antiproliferative activity against human MDA-MB-231 cells at 10 uM incubated for 48 hrs by sulforhodamine B assay; in short: as §2
[13] = tested on: OVCAR-5; test: Antiproliferative activity against human OVCAR5 cells at 10 uM incubated for 48 hrs by sulforhodamine B assay; in short: as §2
[14] = tested on: PC-3; test: Antiproliferative activity against human PC3 cells at 10 uM incubated for 48 hrs by sulforhodamine B assay; in short: as §2
[15] = tested on: MDA-MB-435; test: Antiproliferative activity against human MDA-MB-435 cells at 10 uM incubated for 48 hrs by sulforhodamine B assay; in short: as §2
[16] = tested on: HCT-15; test: Antiproliferative activity against human HCT15 cells at 10 uM incubated for 48 hrs by sulforhodamine B assay; in short: as §2

## CC(=O)O[C@@H](C)[C@H]1O[C@H]2CC(=O)O[C@H]2[C@@H]1O
[1]
  Activity: inactive
[2]
  Activity: inactive
[3]
  Activity: inactive
[4]
  Activity: inactive
[5]
  Activity: inactive
[6]
  Activity: inactive
[7]
  Activity: inactive
[8]
  Activity: inactive
[9]
  Activity: inactive
[10]
  Activity: inactive
[11]
  Activity: inactive
[12]
  Activity: inactive
[13]
  Activity: inactive
[14]
  Activity: inactive
[15]
  Activity: inactive
[16]
  Activity: inactive

## CC(=O)O[C@H](C)[C@@H]1O[C@@H]2CC(=O)O[C@@H]2[C@H]1O
[1]
  Activity: inactive
[2]
  Activity: inactive
[3]
  Activity: inactive
[4]
  Activity: inactive
[5]
  Activity: inactive
[6]
  Activity: inactive
[7]
  Activity: inactive
[8]
  Activity: inactive
[9]
  Activity: inactive
[10]
  Activity: inactive
[11]
  Activity: inactive
[12]
  Activity: inactive
[13]
  Activity: inactive
[14]
  Activity: inactive
[15]
  Activity: inactive
[16]
  Activity: inactive

## CC(=O)O[C@@H](C)[C@@H]1O[C@@H]2CC(=O)O[C@@H]2[C@H]1O
[1]
  Activity: inactive
[2]
  Activity: inactive
[3]
  Activity: inactive
[4]
  Activity: inactive
[5]
  Activity: inactive
[6]
  Activity: inactive
[7]
  Activity: inactive
[8]
  Activity: inactive
[9]
  Activity: inactive
[10]
  Activity: inactive
[11]
  Activity: inactive
[12]
  Activity: inactive
[13]
  Activity: inactive
[14]
  Activity: inactive
[15]
  Activity: inactive
[16]
  Activity: inactive

## O=C1C[C@H]2O[C@H]([C@H](O)c3ccccc3)[C@H](O)[C@H]2O1
[1]
  Activity: Active
[2]
  Activity: Active
[3]
  Activity: Active
[4]
  Activity: Active
[5]
  Activity: Active
[6]
  Activity: Active
[7]
  Activity: Active
[8]
  Activity: Active
[9]
  Activity: Active
[10]
  Activity: Active
[11]
  Activity: Active
[12]
  Activity: Active
[13]
  Activity: Active
[14]
  Activity: Active
[15]
  Activity: Active
[16]
  Activity: Active

## CC(=O)O[C@H](C)[C@H]1O[C@H]2CC(=O)O[C@H]2[C@@H]1O
[1]
  Activity: inactive
[2]
  Activity: inactive
[3]
  Activity: inactive
[4]
  Activity: inactive
[5]
  Activity: inactive
[6]
  Activity: inactive
[7]
  Activity: inactive
[8]
  Activity: inactive
[9]
  Activity: inactive
[10]
  Activity: inactive
[11]
  Activity: inactive
[12]
  Activity: inactive
[13]
  Activity: inactive
[14]
  Activity: inactive
[15]
  Activity: inactive
[16]
  Activity: inactive

## O=C(/C=C/c1ccccc1)O[C@H](c1ccccc1)[C@@H]1O[C@@H]2CC(=O)O[C@@H]2[C@H]1O
[1]
  Activity: Active
[2]
  Activity: Active
[3]
  Activity: Active
[4]
  Activity: Active
[5]
  Activity: Active
[6]
  Activity: Active
[7]
  Activity: Active
[8]
  Activity: Active
[9]
  Activity: Active
[10]
  Activity: Active
[11]
  Activity: Active
[12]
  Activity: Active
[13]
  Activity: Active
[14]
  Activity: Active
[15]
  Activity: Active
[16]
  Activity: Active

## O=C1C[C@H]2O[C@H]([C@@H](O)c3ccccc3)[C@H](O)[C@H]2O1
[1]
  Activity: Active
[2]
  Activity: Active
[3]
  Activity: Active
[4]
  Activity: Active
[5]
  Activity: Active
[6]
  Activity: Active
[7]
  Activity: Active
[8]
  Activity: Active
[9]
  Activity: Active
[10]
  Activity: Active
[11]
  Activity: Active
[12]
  Activity: Active
[13]
  Activity: Active
[14]
  Activity: Active
[15]
  Activity: Active
[16]
  Activity: Active
